ANO1 activ: TMEM16A chloride channel activators or potentiators, primary screen, cell-based, HTS. B-score at 10 µM. HEK293 TMEM16A/YFP-H148Q/I152L, iodide quench fluorescence; hits give low values. Anoctamin-1 (Mus musculus), Q8BHY3. actives 0.3% (n = 340,000);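 active means fluorescence-ratio B-score plate-corrected deviation score at least 3 library SD below zero, with starting fluorescence score within 5 deviations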;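 further: channel opened by trigger with iodide after compound preincubation; score built on the fluorescence ratio of max minus min over baseline; more negative score means more quench and so TMEM16A activation or potentiation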
Target sequence (Q8BHY3 whole entry, looked up): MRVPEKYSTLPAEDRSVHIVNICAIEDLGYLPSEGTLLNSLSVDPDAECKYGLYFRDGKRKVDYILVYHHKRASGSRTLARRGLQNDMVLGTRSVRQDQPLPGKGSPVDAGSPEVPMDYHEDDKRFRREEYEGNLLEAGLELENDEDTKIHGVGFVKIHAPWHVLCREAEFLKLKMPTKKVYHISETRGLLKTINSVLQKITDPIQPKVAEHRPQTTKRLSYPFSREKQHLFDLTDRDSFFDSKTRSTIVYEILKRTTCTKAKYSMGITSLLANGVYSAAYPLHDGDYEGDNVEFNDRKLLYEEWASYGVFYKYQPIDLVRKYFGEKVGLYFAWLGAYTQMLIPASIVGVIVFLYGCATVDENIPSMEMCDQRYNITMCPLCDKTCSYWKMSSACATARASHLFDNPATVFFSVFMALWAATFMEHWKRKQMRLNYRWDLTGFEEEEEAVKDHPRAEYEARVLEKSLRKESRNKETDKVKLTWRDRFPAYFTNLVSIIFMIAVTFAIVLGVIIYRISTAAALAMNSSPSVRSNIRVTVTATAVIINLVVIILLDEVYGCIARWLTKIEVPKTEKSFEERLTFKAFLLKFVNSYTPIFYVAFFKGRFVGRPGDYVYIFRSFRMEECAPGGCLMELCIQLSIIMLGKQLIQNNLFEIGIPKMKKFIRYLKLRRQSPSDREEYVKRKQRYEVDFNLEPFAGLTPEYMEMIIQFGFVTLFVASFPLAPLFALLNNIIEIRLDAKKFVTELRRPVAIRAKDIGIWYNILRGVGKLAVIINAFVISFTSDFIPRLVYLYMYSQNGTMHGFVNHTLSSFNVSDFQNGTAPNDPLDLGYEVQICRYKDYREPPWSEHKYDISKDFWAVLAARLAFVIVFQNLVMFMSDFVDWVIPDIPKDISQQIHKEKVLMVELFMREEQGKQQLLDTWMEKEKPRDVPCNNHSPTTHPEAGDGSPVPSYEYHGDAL
Apaf-1 inh: inhibitors of human Apaf-1 apoptosome, primary screen, biochemical, DEVD-Rh110 fluorescence, uHTS; Apoptotic protease-activating factor 1 (Homo sapiens), O14727; reconstituted apoptosome caspase-3 activity; inhibition, % at 20 µM; actives 0.71% (n = 330,000); AID 489030, 2010; active means inhibition of at least 40% at 20 µM;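 further: plate controls were DMSO wells for no effect and DEVD-CHO caspase inhibitor wells for full effect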
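Material: biochemical Apaf-1 apoptosome reconstitution. Medium: Hepes buffer, pH 7.5. Also added: cytochrome c activation, bis-DEVD rhodamine 110 substrate. Timing: 30 min compound preincubation, 50 min activation, room temperature. Measured by: rhodamine 110 fluorescence at Ex 480/Em 540 nm.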
FID counter: compounds displacing fluorescent DNA intercalator, primary screen, artefact control for HCV NS3 helicase inhibitor project, biochemical, FID fluorescence. inhibition, % at 7.9 µM. DNA fluorescent intercalator displacement. AID 1845, 2009. actives 0.17% (n = 290,000); in the data active means inhibition above about 37%;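 further: 0% = vehicle and 100% = reference compound; higher means more ethidium bromide displaced from hairpin DNA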
UBC13 inh: UBC13 polyubiquitin chain formation inhibitors, primary screen, biochemical, TR-FRET, uHTS | Ubiquitin-conjugating enzyme E2 N (Homo sapiens), P61088 | inhibition, % at 20 µM | actives 0.47% (n = 330,000); in the data active means inhibition above about 45%, passing the limit was not always enough
TMEM16A inh: TMEM16A chloride channel inhibitors, primary screen, cell-based, HTS; normalized B-score (activity score, 25-100; higher = stronger inhibition) at 10 µM; Anoctamin-1 (Mus musculus), Q8BHY3; AID 588511, 2011; HEK293 TMEM16A/YFP iodide influx fluorescence, ionomycin; actives 1.2% (n = 310,000);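 active means ratio plate-corrected score three or more library SD toward inhibition, starting fluorescence score within five deviations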;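 further: score derived from kinetic fluorescence span divided by baseline fluorescence per well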
TMEM16A reconf: TMEM16A chloride channel inhibitors, confirmation, cell-based, re-confirmation; shares compounds with TMEM16A inh; HEK293 TMEM16A/YFP-H148Q, iodide quench fluorescence; ionomycin added to raise cell calcium; inhibition, % at 10 µM; actives 39% (n = 2,300); AID 652189, 2013;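 active means mean duplicate percent inhibition, scaled so buffer wells are 0 and the reference blocker 100, over three buffer SD above buffer mean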
HEK293 Ca mobil: calcium mobilization in TMEM16A/YFP HEK293 cells, confirmation, counter-screen for TMEM16A inhibitor project; shares compounds with TMEM16A inh; Fluo4 calcium mobilization; calcium response (% of ionomycin), % at 10 µM; actives 2% (n = 2,300);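 active means duplicate-averaged calcium signal over 20% of the ionomycin maximum, relative to buffer baseline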;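 further: each well's signal is peak minus trough fluorescence divided by its pre-addition baseline; 0% = buffer wells and 100% = ionomycin wells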
Parental YFP cnt: iodide YFP quench changes in parental YFP-HEK293, counter-screen for TMEM16A inhibitor project, cell-based; AID 652233, 2013; YFP ratio F(max-min)/F0 at 10 µM; 2,300 tested, under 10 active; shares compounds with TMEM16A inh; ionomycin;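 active means yellow fluorescent protein signal ratio exceeding the buffer control mean by over 5 SD of those controls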;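 further: ratio is mean of duplicate wells from kinetic YFP trace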
ClC-1 rat inh: ClC-1 chloride channel inhibition, selectivity assay for TMEM16A inhibitor project, cell-based, voltage-dependent ClC-1. ratio percent, % at 10 µM. CHO ClC-1-YFP, iodide influx fluorescence quench; iodide control reads 0, buffer control 100. shares compounds with TMEM16A inh. 2,300 tested, under 10 active;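 active means duplicate-mean ratio percent above the mean of iodide-only control wells, which defines zero, plus 5 of their SD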;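 further: higher percent means stronger block of ClC-1 iodide influx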
* hit, by the source's call; i = inactive; x = no result given; ! = not active in a repeat. Most compounds without a hit are left out; they make up all but 2.4% or so of the library.

SMILES	ANO1 activ	Apaf-1 inh	FID counter	UBC13 inh	TMEM16A inh	TMEM16A reconf	HEK293 Ca mobil	Parental YFP cnt	ClC-1 rat inh
CN1/C(=C\C(=O)c2ccco2)C(C)(C)c2ccccc21	i	1.9	-7.5	-13.9	i	26.5%*	i	-0.68	-2.0
CC(=O)Nc1ccc(NC(=O)CSc2nnc(-c3ccc4c(c3)OCO4)o2)cc1	i	5.9	x	-10.5	x	x	x	x	x
Fc1ccc(NC(=S)NNc2ncc(C(F)(F)F)cc2Cl)c(F)c1	i	4.2	-7.4	-7.2	25*	30.0%*	i	-1	-13.5
CCN(Cc1ccccc1)S(=O)(=O)c1ccc2oc(C(=O)O)c(C)c2c1	i	-3.8	-33.5	7.0	25*	i	i	-1.18	1.5
CCOc1ccccc1NC(=O)Nc1c(C)n(-c2ccccc2)c(=O)n1C	i	-19.7	-3.7	14.2	100*	i	i	-0.809	-1.0
Cc1cc(C)cc(NC(=O)C2(c3ccccc3)CC2(Cl)Cl)c1 (stereo not drawn)	i	21.5	-8.4	-11.4	25*	i	i	-1.3	-6.0
COc1ccc(OC)c(N2C(=O)CCCC2=O)c1	i	1.3	1.1	-0.5	i	x	x	x	x
CN(Cc1ccccc1)C(=O)COC(=O)c1cc(NS(=O)(=O)c2cccs2)ccc1O	i	14.7	-15.1	-2.5	25*	i	i	-1.06	-20.5
CN(C)S(=O)(=O)N1CCC(Oc2cccc(C(=O)NCCC3=CCCCC3)c2)CC1	i	27.2	-34.3	-6.1	100*	21.5%*	i	-1.2	-19.5
COc1ccccc1OCC(=O)/C=C1/N(C)c2ccccc2C1(C)C	i	8.6	-19.7	-8.6	i	x	x	x	x
O=C(CSc1nnc(CNc2ccc(F)cc2)n1Cc1ccco1)N1CCCC1	i	-7.3	-11.6	9.9	25*	i	i	-1.22	-6.0
Fc1cccc2sc(Nc3nc4ccccc4s3)nc12	i	7.3	0.8	-10.1	i	x	x	x	x
COCCNC(=O)c1c(NC(=O)c2nc(SC)ncc2Cl)sc2c1CCCC2	i	-6.0	-3.4	-2.5	i	23.5%*	i	-0.777	6.0
CCN(CC(=O)Nc1c(F)cccc1F)C(=O)c1cccnc1Sc1ccccc1	i	5.6	x	-1.1	i	x	x	x	x
CC(C)OC(=O)C(CC(=O)O)NCc1ccccc1 (stereo not drawn)	i	-11.7	-1.9	-1.0	i	i	i	-0.975	-16.5
COc1ccc(NC(=O)NNS(=O)(=O)c2ccc(OC)c(OC)c2)c(OC)c1	i	1.5	-8.7	1.5	i	x	x	x	x
CC1CN(c2ccc([N+](=O)[O-])c(NCCOc3ccccc3)c2)CC(C)N1 (stereo not drawn)	i	21.7	26.4	-22.9	i	x	x	x	x
Cc1ccc(Cn2ccc(-c3cnc(-c4ccccc4)s3)n2)cc1	i	18.6	-6.6	9.6	100*	19.5%*	i	-1.03	-5.5
OCC1OC(Oc2cccc3ccccc23)C(O)C(O)C1O (stereo not drawn)	i	-3.4	-2.7	-2.6	i	x	x	x	x
CC(=O)c1cccc(NC(=S)NC(=O)c2ccccc2)c1	i	11.2	-7.1	-4.3	i	x	x	x	x
Cc1c(O)cccc1C(=O)N[C@@H](CSc1ccccc1)[C@H](O)CN1C[C@H]2CCCC[C@H]2C[C@H]1C(=O)NC(C)(C)C	i	28.5	-17.1	-11.0	100*!	41.0%*	i	-1	-2.5
COc1ccc(CN2CCC(C(=O)Nc3ccc(Oc4ccccc4)nc3)CC2)cc1F	i	12.6	15.7	-1.0	25*	i	i	-1	-12.0
CC(C(=O)NC1CCCc2ccccc21)N1CCN(Cc2ccc3c(c2)OCO3)CC1 (stereo not drawn)	i	3.9	-0.9	8.4	25*	i	i	-0.948	-3.5
CC(=O)Oc1cc2c(cc1Cl)C(c1cccs1)CC1(CC(C)(C)NC(=S)N1)O2 (stereo not drawn)	i	10.4	-1.0	3.4	i	x	x	x	x
CCOc1ccccc1NC(=O)Cn1c(=O)oc2ccccc21	i	-9.3	-3.5	9.7	i	x	x	x	x
SMILES	ANO1 activ	Apaf-1 inh	FID counter	UBC13 inh	TMEM16A inh	TMEM16A reconf	HEK293 Ca mobil	Parental YFP cnt	ClC-1 rat inh
CNc1nc(Cl)c(SC)c(N2CCOCC2)n1	i	-8.5	-0.2	-1.3	i	x	x	x	x
O=C(COc1ccc(C(=O)c2ccccc2)cc1)NC1CCCCCC1	i	10.3	-36.3	5.8	i	x	x	x	x
Cc1cc(C)c(C#N)c(SCc2ccccc2)n1	i	9.2	-3.3	2.5	25*	i	i	-1.06	-10.5
Cc1nc2ccc(NC(=O)c3ccc(Cl)c([N+](=O)[O-])c3)cc2s1	i	2.9	5.2	1.4	i	x	x	x	x
COC(=O)CNC(c1ccccc1)c1cc(Br)ccc1NC(=O)OCc1ccccc1 (stereo not drawn)	i	27.4	-12.3	-16.5	i	i	i	-1	-7.0
CC(=O)Nc1ccc(Oc2cc(C#N)c(C#N)cc2N2CCCCCC2)cc1	i	19.1	-9.5	13.9	100*	i	i	-1.13	4.0
Cc1c(Cc2ccccc2)c(=O)oc2c(C)c(OCc3nn[nH]n3)ccc12	i	5.9	-21.8	4.4	i	x	x	x	x
Cc1ccc(-n2c(C)cc(C(=O)CSc3nncs3)c2C)cc1	i	12.8	-17.2	-1.8	100*	50.5%*	i	-0.897	-18.0
O=C(Cn1cnc2ccccc21)Nc1ccc(SC(F)F)cc1	i	11.7	6.0	7.6	25*	20.5%*	i	-0.895	-20.0
CCN(CC(=O)NC(C)(C)C)C(=O)c1ccccc1SCC(=O)NC1CCCCCCC1	i	15.2	-48.2	-6.1	i	x	x	x	x

Screens as filed in PubChem BioAssay.
